From PubChem
STAT3 inh: inhibitors of IL-6 induced STAT3 signaling | U3A cells, IL-6 STAT3-luciferase reporter, luminescence; host cell line lacks STAT1 | inhibition, % at 5.5 µM | AID 862 | hit rate 0.89% among 190,000;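 active = inhibition above the mean inhibition across all screened compounds plus 3 SD, cut at about 44% in these data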;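 note: 0% = DMSO only wells and 100% = 100 µM nifuroxazide control wells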
STAT1 inh: STAT1 signaling inhibition; NIH 3T3 STAT1-luciferase reporter, IFN-gamma, luminescence; inhibition, % at 5.5 µM; hit rate 0.35% among 200,000;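 active = inhibition above a set limit, the mean inhibition across all tested compounds plus 3 SD, cut at about 34% in these data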;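 note: 0% = IFN-gamma with DMSO and 100% = IFN-gamma with 300 µM nifuroxazide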
TRAIL sens C8: sensitizes caspase-8 expressing cells to TRAIL; NB7+C8 cells + TRAIL, ATPlite viability luminescence; hit rate 1% among 360,000; AID 624354; inhibition (viability loss, TRAIL sensitization), % at 10 µM;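 active = compounds causing at least 50% loss of cell viability in the single-dose screen, relative to plate controls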
PPC-1+TRAIL kill: PPC-1 cancer cell killing with TRAIL present; hit rate 0.41% among 220,000; cell killing (% activity), % at 4 µM or 5 µM; PPC-1 cells + TRAIL, ATPLite viability luminescence;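 active = cell killing above 50% in the first pass at 4 µM, then a duplicate retest at 5 µM averaging 50% or more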;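 note: plate controls were cells with TRAIL plus DMSO for no effect and medium-only wells lacking cells for full effect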
STAT3 act-1: activators of IL-6 induced STAT3 signaling; U3A cells, IL-6 STAT3-luciferase reporter, luminescence; 100% = signal with IL-6 EC80 alone; activation (% of control), % at 5.6 µM; hit rate 0.91% among 190,000; AID 871;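 active = activation above the screen-wide mean of compound activation plus 3 SD, cut at about 130% in these data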;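 note: 0% = background luminescence of wells with medium and substrate only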
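Test system: human U3A cells carrying STAT3-luciferase construct; control set: IL-6-only wells as 100% reference; timing: compound pre-incubation 1 h before IL-6, then 6 h stimulation at 37 °C; also added: IL-6 stimulus at 33 ng/mL final; evaluation: % activation versus median of IL-6-stimulated wells; detection: reporter luminescence signal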
STAT3 act-2: confirmation of STAT3 signaling activators | potentiation (% of control), % at 5.7 µM | shares compounds with STAT3 act-1 | hit rate 64% among 1,200 | U3A STAT3-luciferase reporter, IL-6 potentiation, luminescence; U3A cells lack STAT1; 100 means same as IL-6 alone;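 active = percent activation of the STAT3 luciferase reporter above a set limit taken from the earlier primary screen, cut at about 130% in these data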;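 note: 0% = background signal of medium plus substrate and 100% = median of IL-6 with DMSO wells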
NFkB act 2: NF-kappaB activation in STAT3 activator counter-screen; shares compounds with STAT3 act-1; hit rate 11% among 1,200; activation (% of control), % at 5.7 µM; human cells, NF-kappaB reporter activation; AID 1309; in the data active = activation above about 120%;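 note: reporter induced by TNF-alpha stimulation; 100% = median of stimulated DMSO wells and 0% = no signal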
STAT1 act: counter-screen for STAT3 activators: STAT1 activation | shares compounds with STAT3 act-1 | NIH 3T3 STAT1-luciferase reporter, IFN-gamma, luminescence | activation (% of control), % at 5.7 µM | hit rate 13% among 1,200;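 active = activation above the solvent-only control well mean plus 3 SD, set per screening run, cut at about 120% in these data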;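 note: 100% = IFN-gamma with DMSO median signal so 100% means no change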
Starred values were filed as active, the others as inactive; . = no result given. In the library only some 1.8% were active in any assay of this set; here they are far more common.

SMILES | STAT3 inh | STAT1 inh | TRAIL sens C8 | PPC-1+TRAIL kill | STAT3 act-1 | STAT3 act-2 | NFkB act 2 | STAT1 act
CCCCCC(=O)Nc1nc(C)c(-c2csc(Nc3ccc(Cl)cc3)n2)s1 | -60 | 15 | -22 | 24 | 148* | 130 | 104 | 98
Oc1cccnc1Sc1cccc(C(F)(F)F)c1 | . | . | 14 | . | . | . | . | .
CCCNC(=O)C(Sc1ccccc1)c1ccccc1 (stereo not given) | 0 | 5 | -5 | -1 | 102 | . | . | .
O=C(CSc1nc(C2CC2)nc2ccccc12)N1c2ccccc2Sc2ccc(C(F)(F)F)cc21 | -48 | 3 | 4 | 26 | 145* | 123 | 110 | 98
CCOC(=O)c1[nH]c2ccccc2c1NC(=O)COC | -70 | 18 | -14 | 20 | 168* | 165* | 101 | 93
COc1ccccc1-c1nc(SCC(=O)O)n[nH]1 | -40 | -7 | -5 | 33 | 137* | 125 | 107 | 102
Cc1[nH]n(-c2ccccc2)c(=O)c1N=Nc1ccccc1O | -77 | -5 | 57* | 46 | 168* | 171* | 109 | 123*
Cc1ccc(-c2cc(C(=O)N3CCCC(C(F)(F)F)C3)c3ccccc3n2)o1 (stereo not given) | . | . | 4 | . | . | . | . | .
S=C1NC2(CCCC2)Nc2ccccc21 | -48 | 10 | -3 | 10 | 143* | 144* | 100 | 93
Cc1ccc(NC(=O)c2oc3ccccc3c2C)nc1 | . | . | 0 | . | . | . | . | .
Cn1ncc(Br)c1C(=O)Nc1c(F)c(F)cc(F)c1F | -42 | -41 | 7 | 17 | 139* | 137* | 115 | 148*
CN1c2ccccc2C(C)(C)C12C=Nc1c(ccc3ccccc13)O2 (stereo not given) | -78 | 13 | 1 | -16 | 166* | 150* | 115 | 108
Cc1ccccc1C1=C/C(=C(\SS/C(C(=O)c2ccc(OCC(=O)O)c(Cl)c2Cl)=C2\C=C(c3ccccc3C)SS2)C(=O)c2ccc(OCC(=O)O)c(Cl)c2Cl)SS1 | . | . | -3 | . | . | . | . | .
COCc1cc(Sc2ccc(Br)cc2)nc(-c2ccccc2)n1 | -5 | 7 | 16 | 6 | 104 | . | . | .
S=C1NC2(CCCCC2)Nc2ccccc21 | -42 | 9 | 0 | 8 | 138* | 121 | 96 | 92
COc1cc(/C=N/N2C(=O)c3ccccc3C2=O)ccc1O | 3 | 8 | 1 | 8 | 100 | . | . | .
CCOC(=O)C1CCN(c2nc(-c3ccc(Br)cc3)nc3ccccc23)CC1 | -40 | 5 | 11 | 12 | 142* | 137* | 98 | 89
CC1=NC(=O)C(N=Nc2ccccc2)N1c1ccccc1 (stereo not given) | -71 | -30 | 13 | 18 | 163* | 162* | 125* | 160*
CCCc1cc(=O)[nH]c(SCC(=O)c2c[nH]c3ccccc23)n1 | -36 | 9 | -4 | 10 | 143* | 123 | 102 | 104
COC(=O)c1ccccc1S(=O)(=O)NNC(=O)C12CC3CC(CC(C3)C1)C2 | . | . | -11 | . | . | . | . | .
Cc1nc(NC(=O)CC(C)C)sc1-c1csc(Nc2ccc(Cl)cc2Cl)n1 | 0 | -9 | -4 | 18 | 105 | . | . | .
COc1ccccc1NC(=O)COC(=O)Cc1c[nH]c2ccccc12 | -51 | 20 | 0 | -15 | 141* | 142* | 109 | 96
CCOC(=O)c1c(NC(=O)COC(=O)c2cccnc2OCC)sc(C(=O)N(CC)CC)c1C | . | . | 25 | . | . | . | . | .
CCN(CC(=O)Nc1ccc2c(c1)OCCO2)C(=O)/C=C/c1ccc([N+](=O)[O-])cc1 | . | . | -19 | . | . | . | . | .
CC1CCCC(C)N1C(=O)Cn1cc(/C=C2/C(=O)Nc3ccccc32)c2ccccc21 (stereo not given) | -70 | -4 | -1 | 21 | 158* | 151* | 99 | 103
SMILES | STAT3 inh | STAT1 inh | TRAIL sens C8 | PPC-1+TRAIL kill | STAT3 act-1 | STAT3 act-2 | NFkB act 2 | STAT1 act
Cc1nc(NC(=O)c2ccco2)sc1-c1csc(Nc2ccc(Cl)cc2)n1 | -56 | 2 | 19 | 14 | 146* | 124 | 102 | 101
O=C(NCC(=O)N(c1cccnc1)C(C(=O)NC1CCCCC1)c1ccccc1F)c1ccco1 (stereo not given) | . | . | -1 | . | . | . | . | .
COc1ccc(/C=C2\CCC(C3CCCC3)C2=O)c(OC)c1OC (stereo not given) | . | . | 4 | . | . | . | . | .
CC(C)c1ccc(N=Cc2c(O)c3ccccc3oc2=O)cc1 | . | . | 3 | . | . | . | . | .
Cn1c(O)c(N=Nc2nc(-c3ccccc3)cs2)c2ccccc21 | -55 | 10 | 10 | 16 | 147* | 159* | 106 | 96
COc1ccc(C2c3[nH]c4ccccc4c3CCN2CCCn2cccn2)c(C)c1C (stereo not given) | -67 | 2 | 8 | 21 | 163* | 163* | 101 | 95
O=C(O)C(=Cc1cccc([N+](=O)[O-])c1)c1ccccc1 | . | . | -4 | . | . | . | . | .
COc1ccc(S(=O)(=O)N2CCC[C@H]2C(=O)N2CCC[C@H]2C(=O)N(C)Cc2ccccc2)cc1C | . | . | -12 | . | . | . | . | .
Cc1cc(NC(=O)C(C)C)n(-c2nc3ccccc3s2)n1 | -40 | -24 | 0 | 8 | 143* | 163* | 116 | 117
CC(=O)c1cc(C(=O)N2CCc3c([nH]c4ccccc34)C2C2CCCCC2)[nH]n1 (stereo not given) | -56 | 0 | 1 | 7 | 157* | 155* | 104 | 96
O=C(CNC(=O)c1n[nH]c2ccccc12)Nc1ccc(F)c(F)c1F | . | . | -6 | . | . | . | . | .
CC(C)(C)C1(O)CC(C(F)(F)F)=NN1C(=O)Cc1ccc([N+](=O)[O-])cc1 (stereo not given) | -44 | 8 | 1 | . | 137* | 152* | 110 | 102
CN1CCN(C(=O)CNc2ccc(C(F)(F)F)cc2[N+](=O)[O-])CC1 | -74 | 0 | 2 | -20 | 162* | 157* | 103 | 101
Cn1c(C(=O)NCc2ccc3c(c2)OCO3)cc2sccc21 | 9 | -5 | 2 | -2 | 95 | . | . | .
Cc1nc(C)c(-c2ccc(SCc3ccc([N+](=O)[O-])cc3)nn2)s1 | . | . | 14 | . | . | . | . | .
O=C1c2ccccc2C(=O)N1OCc1cccc(Cl)c1 | 16 | -1 | -13 | 32 | 91 | . | . | .
COc1cccc(NC(=O)CSc2nc3c([nH]c4ccccc43)c(=O)n2C)c1 | -32 | 23 | 3 | 0 | 139* | 124 | 100 | 90
CCC(C(=O)O/N=C(\N)c1ccc(Cl)cc1)c1ccccc1 (stereo not given) | 0 | 0 | 32 | 4 | 100 | . | . | .
COc1ccccc1-c1nc(N)n[nH]1 | -44 | -5 | -3 | 13 | 146* | 125 | 101 | 100
